# Results taken from ChEMBL document CHEMBL1153820, “Novel derivatives of pyridylbenzo[b]thiophene-2-carboxamides and benzo[b]thieno[2,3-c]naphthyridin-2-ones: minor structural variations provoke major differences of antitumor action mechanisms” (J Med Chem, 2009).
# Calls of active or inactive are those of the source. The rule behind the calls is not given here.
# Legend:
# MIA PaCa-2 [1] = experiment: Cell cycle arrest in human MIAPaCa2 cells assessed as accumulation at subG1 phase at 5 uM after 48 hrs by flow cytometry; format: functional
# In short: (§1)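 MiaPaCa-2 cells (2 × 10^5/well) seeded, compound (5 μM) added after 24 h, exposed 24 or 48 h. Attached and floating cells pooled, fixed in 70% ethanol, stained with propidium iodide 50 μg/mL plus RNase A. 20 000 events by flow cytometry; phase percentages (sub-G1 taken as apoptotic) from DNA histograms. Duplicates, repeated at least twice.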
# Calf thymus DNA [2] = experiment: Binding affinity to calf thymus DNA assessed as change in melting temperature at [compound]/[polynucleotide] ratio of 0.3 at pH 7.0; format: nucleic-acid assay; conditions: Bos taurus
# In short: (§2)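 Thermal denaturation of ct-DNA (sonicated, filtered, concentration as phosphate) alone and with compound in Na cacodylate buffer pH 7.0, I = 0.05 mol dm-3. Absorbance at 260 nm followed versus temperature, ligand absorbance subtracted, scale normalized. Tm is the transition midpoint, from the first-derivative maximum or by tangent method. ΔTm = Tm(complex) − Tm(free DNA). Mean of at least two runs, error ±0.5 °C.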
# MIA PaCa-2 [3] = experiment: Cell cycle arrest in human MIAPaCa2 cells assessed as accumulation at subG1 phase at 5 uM after 24 hrs by flow cytometry; format: functional; in short: as §1
# Calf thymus DNA [4] = experiment: Binding affinity to calf thymus DNA at pH 7.0 by fluorimetric titration method; format: nucleic-acid assay; conditions: Bos taurus
# In short: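 Fluorimetric titration: ct-DNA portions added to compound at about tenfold lower concentration than in UV/vis, absorbance below 0.05 at excitation. Emission 350–550 nm in Na cacodylate buffer pH 7.0, I = 0.05 mol dm-3. log Ks from Scatchard fitting (nonlinear least squares) at fixed n = 0.2.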
# MIA PaCa-2 [5] = experiment: Cell cycle arrest in human MIAPaCa2 cells assessed as accumulation at G1/G0 phase at 5 uM after 48 hrs by flow cytometry; format: functional; in short: as §1
# MIA PaCa-2 [6] = experiment: Cell cycle arrest in human MIAPaCa2 cells assessed as accumulation at G1/G0 phase at 5 uM after 24 hrs by flow cytometry; format: functional; in short: as §1
# MIA PaCa-2 [7] = experiment: Cell cycle arrest in human MIAPaCa2 cells assessed as accumulation at S phase at 5 uM after 24 hrs by flow cytometry; format: functional; in short: as §1
# MCF7 = experiment: Growth inhibition of human MCF7 cells after 72 hrs by MTT method; format: functional, cell-based; conditions: MCF7, 72 h
# In short: (§3)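 Cells in DMEM with 10% FBS, 2 mM L-glutamine, penicillin/streptomycin, 37 °C, 5% CO2. Seeded at 1 × 10^4 to 3 × 10^4 cells/mL. Compound given as five 10-fold dilutions (10-8–10-4 M, DMSO under 1%) for 72 h, then MTT read-out. Quadruplicate, three experiments. IC50 by linear regression between concentrations bracketing 50% growth; top concentration reported as ">" when not reached.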
# Calf thymus DNA [8] = experiment: Binding affinity to calf thymus DNA assessed as change in melting temperature at [compound]/[polynucleotide] ratio of 0.5 at pH 7.0; format: nucleic-acid assay; conditions: Bos taurus; in short: as §2
# HeLa = experiment: Growth inhibition of human HeLa cells after 72 hrs by MTT method; format: functional, cell-based; in short: as §3
# Bos taurus [9] = species on record: Bos taurus; experiment: Inhibition of calf thymus topoisomerase 1-mediated DNA relaxation at 200 uM by gel electrophoresis
# In short: (§4)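 Supercoiled pCI plasmid (0.8 μg) with calf thymus topoisomerase I (6 U) ± compound (200 μM) in Tris-HCl pH 7.5, 175 mM KCl, 5 mM MgCl2, 0.1 mM EDTA, 2.5% glycerol; 37 °C, 30 min. Stopped with SDS, then proteinase K and phenol/chloroform extraction. Samples run on 1% agarose with and without 0.5 μg/mL ethidium bromide to resolve nicked, supercoiled and relaxed forms; UV visualization.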
# MIA PaCa-2 [10] = experiment: Cell cycle arrest in human MIAPaCa2 cells assessed as accumulation at G2/M phase at 5 uM after 24 hrs by flow cytometry; format: functional; in short: as §1
# SW-620 = experiment: Growth inhibition of human SW620 cells after 72 hrs by MTT method; format: functional, cell-based; conditions: SW-620, 72 h; in short: as §3
# Bos taurus [11] = species on record: Bos taurus; experiment: Inhibition of calf thymus topoisomerase 1-mediated DNA relaxation assessed as induction of plasmid DNA nicking at 200 uM by gel electrophoresis; in short: as §4
# NCI-H460 = experiment: Growth inhibition of human H460 cells after 72 hrs by MTT method; format: functional, cell-based; conditions: NCI-H460, 72 h; in short: as §3
# MIA PaCa-2 [12] = experiment: Cell cycle arrest in human MIAPaCa2 cells assessed as accumulation at S phase at 5 uM after 48 hrs by flow cytometry; format: functional; in short: as §1
# Calf thymus DNA [13] = experiment: Binding affinity to calf thymus DNA assessed as decrease in DNA bands at 245 nm and 280 nm wavelength by CD spectroscopy; format: nucleic-acid assay; conditions: Bos taurus
# MIA PaCa-2 [14] = experiment: Growth inhibition of human MIAPaCa2 cells after 72 hrs by MTT method; format: functional, cell-based; conditions: MIA PaCa-2, 72 h; in short: as §3
# MIA PaCa-2 [15] = experiment: Cell cycle arrest in human MIAPaCa2 cells assessed as accumulation at G2/M phase at 5 uM after 48 hrs by flow cytometry; format: functional; in short: as §1
# Bos taurus [16] = species on record: Bos taurus; experiment: Inhibition of calf thymus topoisomerase 1-mediated DNA relaxation assessed as induction of plasmid DNA nicking at 100 uM by gel electrophoresis
# In short: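 Purified calf thymus topoisomerase I (6 U) was incubated with negatively supercoiled pCI plasmid (0.8 μg), with or without compound, in Tris-HCl relaxation buffer (pH 7.5, 175 mM KCl, 5 mM MgCl2) at 37 °C for 30 min. The reaction was stopped with SDS and proteinase K, then phenol-extracted. Samples were split onto 1% agarose gels with and without ethidium bromide to separate nicked, supercoiled and relaxed forms, and read under UV.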
# MIA PaCa-2 [17] = experiment: Induction of multinucleation in human MIAPaCa2 cells at 5 uM after 24 hrs by DAPI staining; format: functional, cell-based
# In short: (§5)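 MiaPaCa-2 cells (2 × 10^5) grown overnight on coverslips, then exposed to 5 μM compound for 24 h. Fixed in 4% formaldehyde, permeabilized with 0.1% Triton X-100, blocked with 4% FCS. Stained with mouse anti-α-tubulin (1/200, 2 h) and FITC anti-mouse secondary (1/500, 1 h). Nuclei stained with DAPI 100 ng/mL; fluorescence microscopy at 400×.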
# MIA PaCa-2 [18] = experiment: Induction of tubulin network disruption in human MIAPaCa2 cells at 5 uM after 24 hrs by immunofluorescence spectroscopy; format: functional, cell-based; in short: as §5
# MIA PaCa-2 [19] = experiment: Induction of cell shape disruption in human MIAPaCa2 cells at 5 uM after 24 hrs by immunofluorescence spectroscopy; format: functional, cell-based; in short: as §5
# MIA PaCa-2 [20] = experiment: Induction of nuclear fragmentation in human MIAPaCa2 cells at 5 uM after 24 hrs by DAPI staining; format: functional, cell-based; in short: as §5
# MIA PaCa-2 [21] = experiment: Induction of apoptosis in human MIAPaCa2 cells by flow cytometry; format: functional, cell-based; in short: as §1
# Calf thymus DNA [22] = experiment: Binding affinity to calf thymus DNA at pH 7.0 by UV/Visible spectroscopy; format: nucleic-acid assay; conditions: Bos taurus
# In short: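 UV/vis titration: portions of ct-DNA (as phosphate) added to compound (c = 1.2 × 10-5 mol dm-3). Na cacodylate buffer pH 7.0, I = 0.05 mol dm-3; change followed at λmax 314 nm. Ks and n from Scatchard equation by nonlinear least-squares fitting.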
# Calf thymus DNA [23] = experiment: Binding affinity to calf thymus DNA minor groove assessed as change in DNA spectrum by CD spectroscopy; format: nucleic-acid assay; conditions: Bos taurus
SMILES,Activity (MIA PaCa-2 [1]),ΔTm (Calf thymus DNA [2]),Activity (MIA PaCa-2 [3]),Activity (MIA PaCa-2 [5]),Activity (MIA PaCa-2 [6]),Activity (MIA PaCa-2 [7]),IC50 (MCF7),ΔTm (Calf thymus DNA [8]),IC50 (HeLa),Activity (MIA PaCa-2 [10]),IC50 (SW-620),IC50 (NCI-H460),Activity (MIA PaCa-2 [12]),IC50 (MIA PaCa-2 [14]),Activity (MIA PaCa-2 [15]),also measured
Cl.O=c1[nH]c2ncc(C3=NCCN3)cc2c2c1sc1ccccc12,1.7%,6.6 °C,2%,52.8%,38.9%,41.5%,1.6 µM,8.7 °C,1.7 µM,19.7%,0.6 µM,1 µM,33.2%,1 µM,14.1%,log Ks (Calf thymus DNA [4]): 6.44; Activity (Bos taurus [9]): Active; Activity (Bos taurus [11]): inactive; Activity (Calf thymus DNA [13]): Active
O=C(Nc1ccncc1)c1sc2ccccc2c1Cl,–,–,–,–,–,–,51 µM,–,2 µM,–,38 µM,68 µM,–,38 µM,–,–
N#Cc1cnc2[nH]c(=O)c3sc4ccccc4c3c2c1,–,–,–,–,–,–,45 µM,–,7 µM,–,22 µM,> 100 µM,–,12 µM,–,–
N#Cc1ccc(NC(=O)c2sc3ccccc3c2Cl)nc1,–,–,–,–,–,–,20 µM,–,2 µM,–,20 µM,59 µM,–,8 µM,–,–
N=C(N)c1ccc(-c2cc3ccc(C(=N)N)cc3[nH]2)cc1,–,–,–,–,–,–,–,–,–,–,–,–,–,–,–,Activity (Bos taurus [16]): inactive
Cl.O=C(Nc1ccc(C2=NCCN2)nc1)c1sc2ccccc2c1Cl,36%,0 °C,18.5%,23.14%,17.5%,16%,4 µM,0.9 °C,1 µM,66.5%,1.3 µM,1.3 µM,26%,1.6 µM,50.9%,Activity (MIA PaCa-2 [17]): Active; Activity (MIA PaCa-2 [18]): Active; Activity (MIA PaCa-2 [19]): Active; Activity (MIA PaCa-2 [20]): Active; Activity (MIA PaCa-2 [21]): Active
O=c1[nH]c2ccncc2c2c1sc1ccccc12,–,–,–,–,–,–,> 100 µM,–,14 µM,–,6 µM,> 100 µM,–,7 µM,–,–
CC[C@@]1(O)C(=O)OCc2c1cc1n(c2=O)Cc2cc3ccccc3nc2-1,–,–,–,–,–,–,–,–,–,–,–,–,–,–,–,Activity (Bos taurus [16]): Active
Cl.O=C(Nc1ccc(C2=NCCN2)cn1)c1sc2ccccc2c1Cl,4.9%,1.3 °C,3.2%,52.3%,37.7%,41.6%,1.8 µM,2.1 °C,1.5 µM,20.7%,1 µM,1 µM,32.6%,1 µM,15.1%,log Ks (Calf thymus DNA [4]): 5.6; log Ks (Calf thymus DNA [22]): 5.7; Activity (Bos taurus [11]): inactive; Activity (Calf thymus DNA [23]): Active
